Bioassay records from PubChem.
INS promoter act: TRM-6 insulin promoter activation | 130,000 tested, 0.81% active | AID 1296 | TRM-6 cells (human fetal islet line), insulin promoter eGFP reporter, imaging; plate-scaled: unstimulated 0, stimulated control 100 | activation, % at 2 µM;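 active = activation at 2 µM above a set limit, confirmed on inspection of the cell images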;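 note: share of cells whose green reporter signal exceeds an intensity cutoff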
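test system = TRM-6 insulin promoter–eGFP reporter cells | benchmarks = stimulated versus unstimulated wells as plate controls | read-out basis = percent cells above green-intensity threshold, converted to percent activation versus plate controls | detection = fixed-cell fluorescence microscopy, eGFP plus Hoechst | incubation = tamoxifen pre-incubation 15 h overnight, then compound exposure 48 h at 37 °C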
* hit, by the source's call; [ ] = another dose, or the depositor's remark. The sample as a whole holds a higher share of hits than the screen did.

SMILES | INS promoter act
c1cnc(N2CCN(Cc3ccc4c(c3)OCO4)CC2)nc1 | 314*
NC(=S)NNC(=O)C12CC3CC(CC(C3)C1)C2 | 8
Cc1ccc(S(=O)(=O)CC(C)N2CCN(C3CCCCC3)CC2)cc1 (configuration not stated) | 103
CCOc1ncccc1C(=O)N1CCN(Cc2ccc3c(c2)OCO3)CC1 | 7
O=C1C2C3C=CC(C3)C2C(=O)N1/N=C/c1cn(Cc2ccccc2)c2ccccc12 (configuration not stated) | -5
C=CCNc1oc(-c2cccs2)nc1C#N | 7
COc1cc2cc(CN(Cc3cccs3)C(=S)Nc3cccc(C)c3)c(=O)[nH]c2cc1OC | 354*
O=C(CCc1nnc(C2CCCCC2)o1)N1CCCCC1CCn1cccn1 (configuration not stated) | -4
O=C(COC(=O)/C=C/c1ccc(Br)o1)NCCCN1CCCC1=O | 9
Cc1ccc(O)c(NC(=S)NC(=O)c2ccc(-c3ccc(Cl)cc3)o2)c1 | -2
Cc1cc(NS(=O)(=O)c2ccc(NC(=O)CCCOc3ccc(Cl)cc3)cc2)no1 | 127*
Cc1ccc2nc(/C(C#N)=C\c3ccc(N4CCOCC4)o3)[nH]c2c1 | 456*
Nc1ccc(S(=O)(=O)Nc2nccc(/C=C/c3ccccc3F)n2)cc1 | 6
Nn1c(Cc2ccccc2)n[nH]c1=S | 486*
COc1ccc(C(=O)OCC(=O)Nc2ccc(F)cc2F)cc1OC | -3
COc1ccc(N2CCN(S(=O)(=O)c3cccs3)CC2)cc1 | 500*
O=C1CCC(C(=O)Nc2cccc(S(=O)(=O)N3CCOCC3)c2)N1 (configuration not stated) | 0
COC(=O)C1=C(C)N(C)C(=S)N(C)C1c1cccc(Br)c1 (configuration not stated) | -6
CN(C)CCCNC(=O)C(=O)NCC1CCCO1 (configuration not stated) | 294*
CC(C)N1CC=C2C(C#N)=C(N)C(C#N)(C#N)[C@H](c3ccoc3)[C@H]2C1 | 161*
C[C@H](NC(=O)c1ccco1)C(=O)Nc1ccc(S(=O)(=O)N2CCCC2)cc1 | -4
CCc1ccc(NC(=O)CSc2ccccn2)cc1 | 105
Cc1ccc(NC(=O)c2cccc(S(=O)(=O)N(C)c3ccccc3)c2)cc1S(=O)(=O)N1CCOCC1 | 3
COc1ccc(C(C)=O)cc1COc1ccc(-n2cnnn2)cc1 | 8
O=C(Nc1ccccc1)/C(=C\c1cccs1)NC(=O)c1ccccc1 | -7
SMILES | INS promoter act
Clc1ccc2oc(-c3ccccc3)cc(=NCCCN3CCOCC3)c2c1 | 321*
CCCCCCC(=O)Cc1cc(OC)c(OC)cc1C=C(C(=O)OCC)C(=O)OCC | 5
Cc1ccc(C(=O)COC(=O)CNC(=O)c2cccs2)cc1C | -4
Cc1cc(C(=O)CSc2nnc(-c3ccc(F)cc3)o2)c(C)n1CC1COc2ccccc2O1 (configuration not stated) | 8
COc1cc2ncnc(NCc3ccc(C)cc3)c2cc1OC | 230*
COc1ccc([N+](=O)[O-])cc1NC(=O)C(C)N1CCN(C(=O)c2ccco2)CC1 (configuration not stated) | -7
O=C(CCCc1nc(-c2ccc(Cl)cc2)no1)N1CCOCC1 | 354
COc1ccc(OC)c(/C=N/N(C)c2ccccc2)c1 | 132*
CCSc1nc2ccccc2c(=O)n1OCC(=O)OC | 0
Cc1sc2c(c1C)c(=O)n(-c1cccc(C(F)(F)F)c1)c(=O)n2CC(=O)NCc1ccco1 | -69
O=C(/C=C/c1ccc([N+](=O)[O-])cc1)OCc1cnc(-c2ccccc2)o1 | 0
CCOc1ccccc1C(=O)N[C@H](C(=O)OCc1cc([N+](=O)[O-])cc2c1OCOC2)C(C)C | -3
COc1cccc(/C=C/C(=O)c2ccc[nH]2)c1 | -7
O=C(c1cc2ccccc2oc1=O)N1CCN(c2ncccn2)CC1 | -79
COc1cc2c(cc1NC(=O)CSCC(=O)O)oc1ccccc12 | -7
CCc1cccc(CC)c1NC(=O)CO/N=C(\C)c1cccs1 | 0
O=C(N1CCCCCC1)N1CCN(S(=O)(=O)N2CCCCC2)CC1 | 0
Cc1cc(-c2ccccc2)c2c(=O)[nH][nH]c2n1 | -6
CCc1nnc(NC(=O)c2ccc3c(c2)C(=O)N(CC)C3=O)s1 | 0
CCc1nnc(NC(=O)CSc2ccc(-c3ccccc3OC)nn2)s1 | -9
COc1ccccc1/C=N/NC(=O)c1ccc(Br)cc1 | 7
Cc1ccccc1CS(=O)(=O)c1nnc([C@H](Cc2ccccc2)NC(=O)OC(C)(C)C)o1 | -78
CCC(C)(C(=O)NC1CCCC1)N(Cc1cccs1)C(=O)Cc1cccs1 (configuration not stated) | 83*
Cc1ccc(NS(=O)(=O)c2ccc(CCC(=O)N3CCOCC3)cc2)cc1 | 188
COc1ccc(S(=O)(=O)N(C)CC(=O)N2CCOCC2)cc1 | -7
SMILES | INS promoter act
O=C(CCc1c[nH]c2ccccc12)NCC(=O)Nc1ccc(F)c(F)c1F | -8
CCOc1ccc2sc(NS(=O)(=O)c3ccc(OC)c(OC)c3)nc2c1 | -8
CC[n+]1c(/C=C/N(C)c2ccccc2)oc2ccc(F)cc21 | 6
O=C(CCCN1C(=O)c2ccccc2C1=O)Nc1nnc(C2CC2)s1 | -8
Cc1ccc(C=C2C(=O)c3ccccc3C2=O)s1 | 322*
c1cc2c(cc1-c1csc(NNC3=NCCCCC3)n1)OCCO2 | -7
COCc1cc(C)nc(Nc2ccccc2C)c1C#N | 408*
COC(=O)CSc1nnc(-c2ccccc2OC)n1-c1ccc(C)cc1 | 9
COC(=O)c1ccccc1NC(=O)c1ccc(-c2cccc(Cl)c2)o1 | 0
Cn1c(Nn2cnnc2)nc2ccccc21 | 121*
Cc1ccc(CSCC(=O)Nc2ccc3c(c2)OCO3)cc1 | -6
CCOc1ccc(-c2cc(C(=O)OC)[nH]n2)cc1 | 0
CSc1ccc(/C=N/NC(=O)c2ccc(C)c(C)c2)cc1 | 8
O=[N+]([O-])c1ccc(-c2ccc(/C=N/Nc3nc(NCc4ccccc4)nc(N4CCOCC4)n3)o2)cc1 | 200*
CCN1CCc2c(OCC(=O)Nc3cccc(C)c3)cccc2C1=O | -8
COc1ccc(CNC(=O)CSc2ncnc3ccccc23)cc1OC | -9
Cc1cc(C)cc(NC(=O)c2cccn2-c2ncc(C(F)(F)F)cc2Cl)c1 | 175*
Cn1c(=O)c2c(nc(CN3CCN(Cc4ccccc4)CC3)n2Cc2ccccc2)n(C)c1=O | -80
Cc1c(C(=O)N2CCc3ccccc32)cnn1C | 0
O=C(O)c1ccc(N2C(=O)CC(SC(=NCc3ccc4c(c3)OCO4)Nc3ccc(F)cc3)C2=O)cc1 (configuration not stated) | 143
Cn1c(=O)oc2cc(S(=O)(=O)Nc3cccc4c3CCCC4)ccc21 | -3
CSCc1ccc(C(=O)Nc2ccc(C(N)=O)cc2)cc1 | 6
OC(CN1C2=NCCN2c2ccccc21)c1ccc(Br)cc1 (configuration not stated) | -3
COc1ccc(CCNC(=O)Cn2c(=O)n(-c3ccc(F)cc3)c(=O)c3sccc32)cc1OC | 7
Cc1cccc(N2CC(C(=O)OCC(=O)c3ccc(OC(=O)c4cccs4)cc3)CC2=O)c1C (configuration not stated) | -9
